Results reported in ChEMBL document CHEMBL5260840 (J Med Chem, 2019).
Activity calls are given as the source filed them. The rule behind the calls is not given here.

Experiments:
[1] = target: T1, Protein cereblon/Bromodomain-containing protein 7 (Homo sapiens) (UniProt Q9NPI1+Q96SW2); assay: PROTAC activity at CRBN/BRD7 in human Ri-1 cells assessed as remaining BRD7 protein level at 1 uM incubated for 2 hrs by Western blot analysis relative to control; type: cell-based
In short: (§1)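 Cells given 1 µM compound before harvest: HeLa 4 h, RI-1 2 h and 8 h. BRD9, BRD7 and β-actin detected by Western blot; band intensities quantified.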

[2] = target: T2, Protein cereblon/Bromodomain-containing protein 9 (Homo sapiens) (UniProt Q9H8M2+Q96SW2); assay: PROTAC activity at CRBN/BRD9 in human Ri-1 cells assessed as remaining BRD9 protein level at 1 uM incubated for 8 hrs by Western blot analysis relative to control; type: cell-based; in short: as §1
[3] = target: T2, Protein cereblon/Bromodomain-containing protein 9 (Homo sapiens); assay: PROTAC activity at CRBN/BRD9 in human Ri-1 cells assessed as remaining BRD9 protein level at 1 uM incubated for 2 hrs by Western blot analysis relative to control; type: cell-based; in short: as §1
[4] = target: T2, Protein cereblon/Bromodomain-containing protein 9 (Homo sapiens); assay: PROTAC activity at CRBN/BRD9 in human HeLa cells assessed as remaining BRD9 protein level at 1 uM incubated for 16 hrs by Western blot analysis relative to control; type: cell-based
In short: (§2)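 HeLa cells given 1 µM compound for 16 h before harvest. BRD9, BRD7 and β-actin detected by Western blot; band intensities quantified.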

[5] = target: T2, Protein cereblon/Bromodomain-containing protein 9 (Homo sapiens); assay: PROTAC activity at CRBN/BRD9 in human HeLa cells assessed as remaining BRD9 protein level at 1 uM incubated for 4 hrs by Western blot analysis relative to control; type: cell-based; in short: as §1
[6] = target: T1, Protein cereblon/Bromodomain-containing protein 7 (Homo sapiens); assay: PROTAC activity at CRBN/BRD7 in human Ri-1 cells assessed as remaining BRD7 protein level at 1 uM incubated for 8 hrs by Western blot analysis relative to control; type: cell-based; in short: as §1
[7] = target: T1, Protein cereblon/Bromodomain-containing protein 7 (Homo sapiens); assay: PROTAC activity at CRBN/BRD7 in human HeLa cells assessed as remaining BRD7 protein level at 1 uM incubated for 16 hrs by Western blot analysis relative to control; type: cell-based; in short: as §2
A204 = assay: Antiproliferative activity against human A204 cells assessed as inhibition of cell growth incubated for 7 days by CellTiterGlo assay; type: functional, cell-based; conditions: A204, 168 h
[8] = target: T1, Protein cereblon/Bromodomain-containing protein 7 (Homo sapiens); assay: PROTAC activity at CRBN/BRD7 in human HeLa cells assessed as remaining BRD7 protein level at 1 uM incubated for 4 hrs by Western blot analysis relative to control; type: cell-based; in short: as §1
[9] = target: T3, von Hippel-Lindau disease tumor suppressor/Bromodomain-containing protein 9 (Homo sapiens) (UniProt Q9H8M2+P40337); assay: PROTAC activity at VHL/BRD9 in human HeLa cells assessed as maximal protein degradation at 10 uM incubated for 4 hrs by Western blot analysis relative to control; type: cell-based
In short: (§3)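 HeLa cells treated with compound for the stated time before harvest; BRD9, BRD7 and β-actin detected by Western blot with β-actin loading control; band intensities quantified.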

[10] = target: T3, von Hippel-Lindau disease tumor suppressor/Bromodomain-containing protein 9 (Homo sapiens); assay: PROTAC activity at VHL/BRD9 in human Ri-1 cells assessed as remaining BRD9 protein level at 1 uM incubated for 8 hrs by Western blot analysis relative to control; type: cell-based
In short: (§4)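 Ri-1 cells exposed to compound for the stated time before harvest; BRD9, BRD7 and β-actin measured by Western blot, band intensities quantified and set against DMSO-treated control.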

[11] = target: T4, von Hippel-Lindau disease tumor suppressor/Bromodomain-containing protein 7 (Homo sapiens) (UniProt Q9NPI1+P40337); assay: PROTAC activity at VHL/BRD7 in human Ri-1 cells assessed as remaining BRD7 protein level at 1 uM incubated for 2 hrs by Western blot analysis relative to control; type: cell-based
[12] = target: T3, von Hippel-Lindau disease tumor suppressor/Bromodomain-containing protein 9 (Homo sapiens); assay: PROTAC activity at VHL/BRD9 in human HeLa cells assessed as protein degradation at 1 uM incubated for 4 hrs by Western blot analysis relative to control; type: cell-based; in short: as §3
[13] = target: T4, von Hippel-Lindau disease tumor suppressor/Bromodomain-containing protein 7 (Homo sapiens); assay: PROTAC activity at VHL/BRD7 in human Ri-1 cells assessed as remaining BRD7 protein level at 1 uM incubated for 8 hrs by Western blot analysis relative to control; type: cell-based
[14] = target: T3, von Hippel-Lindau disease tumor suppressor/Bromodomain-containing protein 9 (Homo sapiens); assay: PROTAC activity at VHL/BRD9 in human HeLa cells assessed as BRD9 protein degradation at 1 uM incubated for 4 hrs by Western blot analysis relative to control; type: cell-based; in short: as §3
[15] = target: T3, von Hippel-Lindau disease tumor suppressor/Bromodomain-containing protein 9 (Homo sapiens); assay: PROTAC activity at VHL/BRD9 in human HeLa cells assessed as apparent half-life of BRD9 at 1 uM; type: cell-based
[16] = target: T3, von Hippel-Lindau disease tumor suppressor/Bromodomain-containing protein 9 (Homo sapiens); assay: PROTAC activity at VHL/BRD9 in human Ri-1 cells assessed as remaining BRD9 protein level at 1 uM incubated for 2 hrs by Western blot analysis relative to control; type: cell-based; in short: as §4
[17] = target: T5, Von Hippel-Lindau disease tumor suppressor/Elongin B/Elongin C (Homo sapiens) (UniProt P40337+Q15370+Q15369); assay: Co-operative binding affinity to 6His-tagged human VHL/ElonginC/ElonginB expressed in Escherichia coli BL21 (DE3) cells assessed as maximal intensity in the presence of BRD9-BD as complex with compound incubated for 1 hrs by AlphaLISA proximity assay
[18] = target: T4, von Hippel-Lindau disease tumor suppressor/Bromodomain-containing protein 7 (Homo sapiens); assay: PROTAC activity at VHL/BRD7 in human HeLa cells assessed as remaining BRD7 protein level at 1 uM incubated for 4 hrs by Western blot analysis relative to control; type: cell-based
[19] = target: T3, von Hippel-Lindau disease tumor suppressor/Bromodomain-containing protein 9 (Homo sapiens); assay: PROTAC activity at VHL/BRD9 in human HeLa cells assessed as remaining BRD9 protein level at 1 uM incubated for 16 hrs by Western blot analysis relative to control; type: cell-based; in short: as §3
[20] = target: T5, Von Hippel-Lindau disease tumor suppressor/Elongin B/Elongin C (Homo sapiens); assay: Co-operative binding affinity to 6His-tagged human VHL/ElonginC/ElonginB expressed in Escherichia coli BL21 (DE3) cells assessed as total gibb's free energy change in the presence of BRD9-BD as complex with compound by ITC analysis
[21] = target: T4, von Hippel-Lindau disease tumor suppressor/Bromodomain-containing protein 7 (Homo sapiens); assay: PROTAC activity at VHL/BRD7 in human HeLa cells assessed as remaining BRD7 protein level at 1 uM incubated for 16 hrs by Western blot analysis relative to control; type: cell-based
[22] = target: T3, von Hippel-Lindau disease tumor suppressor/Bromodomain-containing protein 9 (Homo sapiens); assay: PROTAC activity at VHL/BRD9 in human HeLa cells assessed as BRD9 protein degradation at 1 uM incubated for 8 hrs by Western blot analysis; type: cell-based; in short: as §3
[23] = target: Bromodomain-containing protein 4 (Homo sapiens) (UniProt O60885)

T1 sequence (Q96SW2 whole entry, looked up): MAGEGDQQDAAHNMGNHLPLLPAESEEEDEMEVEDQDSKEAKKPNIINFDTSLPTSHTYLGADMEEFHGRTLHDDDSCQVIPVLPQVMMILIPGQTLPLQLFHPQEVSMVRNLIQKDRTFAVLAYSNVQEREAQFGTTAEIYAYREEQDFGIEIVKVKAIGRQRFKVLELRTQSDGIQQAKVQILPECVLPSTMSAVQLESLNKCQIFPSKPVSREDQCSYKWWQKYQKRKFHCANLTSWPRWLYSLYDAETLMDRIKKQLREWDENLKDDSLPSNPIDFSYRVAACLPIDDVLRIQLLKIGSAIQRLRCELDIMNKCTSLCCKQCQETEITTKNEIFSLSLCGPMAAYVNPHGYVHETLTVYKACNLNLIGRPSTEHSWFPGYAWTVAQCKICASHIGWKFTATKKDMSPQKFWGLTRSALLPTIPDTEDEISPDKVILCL
T1 sequence (Q9NPI1 whole entry, looked up): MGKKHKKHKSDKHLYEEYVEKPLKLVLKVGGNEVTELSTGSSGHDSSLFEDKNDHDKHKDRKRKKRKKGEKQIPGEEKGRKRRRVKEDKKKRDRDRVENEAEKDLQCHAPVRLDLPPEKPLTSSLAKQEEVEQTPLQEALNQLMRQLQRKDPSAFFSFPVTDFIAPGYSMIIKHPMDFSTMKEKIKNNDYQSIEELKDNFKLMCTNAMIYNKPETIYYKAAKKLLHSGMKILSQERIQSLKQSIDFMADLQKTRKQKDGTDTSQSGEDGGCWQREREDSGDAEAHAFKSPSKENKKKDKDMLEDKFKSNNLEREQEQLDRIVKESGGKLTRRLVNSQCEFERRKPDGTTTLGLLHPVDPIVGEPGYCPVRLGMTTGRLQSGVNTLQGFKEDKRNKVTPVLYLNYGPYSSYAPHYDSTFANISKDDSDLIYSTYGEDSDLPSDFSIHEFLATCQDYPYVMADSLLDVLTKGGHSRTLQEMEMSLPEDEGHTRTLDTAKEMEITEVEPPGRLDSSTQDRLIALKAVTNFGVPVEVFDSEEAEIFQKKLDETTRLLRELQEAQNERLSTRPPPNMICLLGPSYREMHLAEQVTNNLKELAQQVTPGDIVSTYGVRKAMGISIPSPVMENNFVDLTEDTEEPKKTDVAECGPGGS
T2 sequence (Q96SW2 whole entry, looked up): as the sequence (Q96SW2 whole entry, looked up) above
T2 sequence (Q9H8M2 whole entry, looked up): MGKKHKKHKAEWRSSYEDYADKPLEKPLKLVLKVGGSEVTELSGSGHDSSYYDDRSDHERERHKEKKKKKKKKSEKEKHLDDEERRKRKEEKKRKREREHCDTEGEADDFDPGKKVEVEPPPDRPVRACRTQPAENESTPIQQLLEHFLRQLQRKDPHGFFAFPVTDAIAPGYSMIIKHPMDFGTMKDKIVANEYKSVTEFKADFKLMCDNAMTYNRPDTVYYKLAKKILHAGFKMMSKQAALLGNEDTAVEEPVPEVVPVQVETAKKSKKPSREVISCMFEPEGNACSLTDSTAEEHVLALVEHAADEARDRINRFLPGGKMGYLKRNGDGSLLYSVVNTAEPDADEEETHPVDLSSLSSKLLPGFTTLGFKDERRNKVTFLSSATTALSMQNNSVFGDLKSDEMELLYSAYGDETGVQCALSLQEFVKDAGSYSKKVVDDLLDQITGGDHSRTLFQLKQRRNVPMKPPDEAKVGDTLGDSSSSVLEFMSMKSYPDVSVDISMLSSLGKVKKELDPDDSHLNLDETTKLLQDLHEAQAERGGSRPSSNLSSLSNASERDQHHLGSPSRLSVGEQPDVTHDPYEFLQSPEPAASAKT
T3 sequence (P40337 whole entry, looked up): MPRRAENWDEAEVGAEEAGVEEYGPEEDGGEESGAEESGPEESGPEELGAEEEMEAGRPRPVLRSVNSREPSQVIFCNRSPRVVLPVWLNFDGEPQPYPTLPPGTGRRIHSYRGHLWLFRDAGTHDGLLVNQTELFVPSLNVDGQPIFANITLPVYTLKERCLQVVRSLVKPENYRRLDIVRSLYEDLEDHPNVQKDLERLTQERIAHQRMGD
T3 sequence (Q9H8M2 whole entry, looked up): as the sequence (Q9H8M2 whole entry, looked up) above
T4 sequence (P40337 whole entry, looked up): as the sequence (P40337 whole entry, looked up) above
T4 sequence (Q9NPI1 whole entry, looked up): as the sequence (Q9NPI1 whole entry, looked up) above
T5 sequence (P40337 whole entry, looked up): as the sequence (P40337 whole entry, looked up) above
T5 sequence (Q15369 whole entry, looked up): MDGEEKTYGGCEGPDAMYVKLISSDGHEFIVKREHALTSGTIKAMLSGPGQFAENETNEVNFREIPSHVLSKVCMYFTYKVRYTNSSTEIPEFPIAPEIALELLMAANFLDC
T5 sequence (Q15370 whole entry, looked up): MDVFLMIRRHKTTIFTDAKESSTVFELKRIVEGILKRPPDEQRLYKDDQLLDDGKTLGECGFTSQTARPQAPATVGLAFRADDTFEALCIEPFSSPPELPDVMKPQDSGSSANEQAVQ

COc1cc(-c2cn(C)c(=O)c3cnccc23)cc(OC)c1CN1CCN(CCOCCOCC(=O)NCCNc2cccc3c2C(=O)N(C2CCC(=O)NC2=O)C3=O)CC1 (centres undefined)
Activity [1]: 158%
Activity [2]: 2%
Activity [3]: 5%
Activity [4]: 7%
Activity [5]: 6%
Activity [6]: 225%
Activity [7]: 97%
IC50 (A204): 305 nM
Activity [8]: 81%

COc1cc(-c2cn(C)c(=O)c3cnccc23)cc(OC)c1CN1CCN(CCOCCOCCOc2cc(-c3scnc3C)ccc2CNC(=O)[C@@H]2C[C@@H](O)CN2C(=O)[C@@H](NC(=O)C2(F)CC2)C(C)(C)C)CC1
Emax [9]: 80%
Activity [10]: 100%
Activity [11]: 127%
Activity [12]: 60%
Activity [13]: 145%
Activity [14]: > 50%
T1/2 [15]: 3.47 h
Activity [16]: 68%
Activity [17]: 1.56 10^6No_unit
Activity [18]: 7%
Activity [19]: 36%
deltaG [20]: -20.7 kcal/mol
Activity [21]: 90%
Activity [22]: Active

Cc1ncsc1-c1ccc(CNC(=O)[C@@H]2C[C@@H](O)CN2C(=O)[C@@H](NC(=O)COCCOCCOCCNC(=O)C[C@@H]2N=C(c3ccc(Cl)cc3)c3c(sc(C)c3C)-n3c(C)nnc32)C(C)(C)C)cc1
deltaG [23]: -22.2 kcal/mol
